Results published in ChEMBL document CHEMBL3621047, “Quaternary Indolizidine and Indolizidone Iminosugars as Potential Immunostimulating and Glycosidase Inhibitory Agents: Synthesis, Conformational Analysis, Biological Activity, and Molecular Docking Study” (J Med Chem, 2015).
Calls of active or inactive are those of the source. The calls are words filed in the database; no cut-off is given here.

Columns and labels:
[1] = Inhibition of bovine liver beta-glucosidase using 10 mM p-nitrophenyl-[…]-D-glucopyranoside as substrate; set-up: species or system Bos taurus
[2] = Inhibition of aspergillus niger alpha-galactosidase using 10 mM p-nitrophenyl-alpha-D-galactopyranoside as substrate
In short: (§1)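 Enzyme (0.1 U/cm3; A. niger α-galactosidase or bovine liver β-galactosidase) was preincubated with inhibitor for 1 h at 37 °C. Substrate was 10 mM p-nitrophenyl α- or β-D-galactopyranoside in 200 mM sodium acetate, reacted 10 min at 37 °C. The reaction was stopped with 200 mM borate pH 9.8 and released p-nitrophenol read at 420 nm. Ki came from Lineweaver–Burk plots; values are the average of five assays.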

Beta-galactosidase = target: T1, Beta-galactosidase (Bos taurus, UniProt Q58D55); test: Inhibition of bovine liver beta-galactosidase using 10 mM p-nitrophenyl-beta-D-galactopyranoside as substrate; in short: as §1
T1 sequence (Q58D55 whole entry): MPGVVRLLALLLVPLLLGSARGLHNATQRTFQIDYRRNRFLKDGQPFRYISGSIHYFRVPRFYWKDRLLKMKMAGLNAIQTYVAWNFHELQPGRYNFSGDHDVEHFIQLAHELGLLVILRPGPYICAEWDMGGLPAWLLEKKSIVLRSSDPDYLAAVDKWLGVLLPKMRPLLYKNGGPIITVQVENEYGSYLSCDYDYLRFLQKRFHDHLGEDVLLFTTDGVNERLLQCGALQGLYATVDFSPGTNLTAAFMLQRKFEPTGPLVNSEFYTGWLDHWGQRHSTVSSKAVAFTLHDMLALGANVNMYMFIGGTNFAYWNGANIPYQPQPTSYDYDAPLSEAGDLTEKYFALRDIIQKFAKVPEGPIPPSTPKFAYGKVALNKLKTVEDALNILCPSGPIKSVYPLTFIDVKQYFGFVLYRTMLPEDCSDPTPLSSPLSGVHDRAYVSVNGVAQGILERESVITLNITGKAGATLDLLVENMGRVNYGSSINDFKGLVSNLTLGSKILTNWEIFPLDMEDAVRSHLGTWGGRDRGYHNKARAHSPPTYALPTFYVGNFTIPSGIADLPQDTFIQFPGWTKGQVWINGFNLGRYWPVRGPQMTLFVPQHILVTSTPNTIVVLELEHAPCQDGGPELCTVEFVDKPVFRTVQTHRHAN

Alpha-mannosidase = target: T2, Alpha-mannosidase (Canavalia ensiformis, UniProt C0HJB3); test: Inhibition of jack bean alpha-mannosidase using 10 mM p-nitrophenyl-alpha-D-mannopyranoside as substrate
T2 sequence (C0HJB3 whole entry): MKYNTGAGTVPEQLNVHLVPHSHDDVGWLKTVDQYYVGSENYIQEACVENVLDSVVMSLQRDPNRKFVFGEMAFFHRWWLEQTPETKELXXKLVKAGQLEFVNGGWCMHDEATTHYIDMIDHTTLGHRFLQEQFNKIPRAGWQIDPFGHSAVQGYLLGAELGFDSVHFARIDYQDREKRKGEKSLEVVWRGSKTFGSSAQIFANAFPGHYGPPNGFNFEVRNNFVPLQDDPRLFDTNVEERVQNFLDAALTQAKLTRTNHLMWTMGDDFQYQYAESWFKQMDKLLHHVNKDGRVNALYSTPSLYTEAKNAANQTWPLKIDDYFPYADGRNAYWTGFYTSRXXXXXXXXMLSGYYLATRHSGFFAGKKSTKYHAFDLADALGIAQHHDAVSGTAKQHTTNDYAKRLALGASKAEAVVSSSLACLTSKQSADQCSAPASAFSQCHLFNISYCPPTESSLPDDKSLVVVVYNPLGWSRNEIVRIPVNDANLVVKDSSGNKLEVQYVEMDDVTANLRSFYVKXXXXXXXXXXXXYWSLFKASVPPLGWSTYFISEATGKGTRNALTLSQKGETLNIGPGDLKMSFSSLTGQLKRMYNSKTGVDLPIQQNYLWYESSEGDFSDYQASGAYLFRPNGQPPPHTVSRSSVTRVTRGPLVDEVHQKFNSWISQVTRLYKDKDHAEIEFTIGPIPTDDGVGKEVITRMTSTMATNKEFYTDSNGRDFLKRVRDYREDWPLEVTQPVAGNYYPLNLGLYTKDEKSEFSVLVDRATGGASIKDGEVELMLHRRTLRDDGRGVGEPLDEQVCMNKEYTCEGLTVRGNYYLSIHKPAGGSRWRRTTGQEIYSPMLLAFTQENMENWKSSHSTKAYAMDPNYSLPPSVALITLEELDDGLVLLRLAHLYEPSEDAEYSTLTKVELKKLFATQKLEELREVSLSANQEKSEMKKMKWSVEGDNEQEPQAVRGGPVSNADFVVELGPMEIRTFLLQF
In short: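 Jack bean α-mannosidase (0.1 U cm−3) was preincubated with compound 1 h at 37 °C. Reaction used 10 mM p-nitrophenyl-α-D-mannopyranoside in 100 mM citrate pH 4.5, 10 min at 37 °C, stopped with 200 mM borate pH 9.8. Read at 420 nm. IC50 and Ki were determined, Ki from Lineweaver–Burk double-reciprocal plots. Mean of five assays.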

Oryza sativa = test: Inhibition of rice alpha-glucosidase at 1 mM using 10 mM p-nitrophenyl-alpha-D-glucopyranoside as substrate
In short: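 Rice α-glucosidase (0.1 U cm−3) was preincubated with compound 1 h at 37 °C. Reaction used 10 mM p-nitrophenyl-α-D-glucopyranoside in 100 mM phosphate pH 6.8, 10 min at 37 °C, stopped with 0.1 M Na2CO3. p-Nitrophenol was read at 420 nm. NI means no 50% inhibition at 1 mM. Ki came from Lineweaver–Burk plots. Average of five assays.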

[3] = Immunostimulating activity in Swiss albino mouse Splenocytes assessed as increase in ConA-induced cell proliferation at 0.5 uM after 72 hrs by MTT assay; type: functional, Splenocyte
In short: (§2)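 Swiss albino mouse splenocytes (2 × 10^6 cells/well) were treated with Con A alone or with test samples at final 0.5, 1, 2.5 and 5 μM. Con A is given as final 10 μg/mL in methods and 10 μM in text. Cells were held 72 h at 37 °C, 5% CO2, in RPMI with 10% FCS, then read by MTT. Values are % of Con A-treated cells (100%), mean ± SEM, n = 5.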

[4] = Immunostimulating activity in Swiss albino mouse Splenocytes assessed as increase in ConA-induced cell proliferation at 1 uM after 72 hrs by MTT assay; type: functional, Splenocyte; in short: as §2
[5] = Immunostimulating activity in Swiss albino mouse Splenocytes assessed as increase in ConA-induced cell proliferation at 2.5 uM after 72 hrs by MTT assay; type: functional, Splenocyte; in short: as §2
[6] = Immunostimulating activity in Swiss albino mouse Splenocytes assessed as increase in ConA-induced cell proliferation at 5 uM after 72 hrs by MTT assay; type: functional, Splenocyte; in short: as §2
Splenocyte [7] = test: Immunostimulating activity in Swiss albino mouse Splenocytes assessed as increase in ConA-induced cell proliferation upto 2.5 uM after 72 hrs by MTT assay; type: functional, cell-based; in short: as §2
[8] = Cytotoxicity against Swiss albino mouse Splenocytes assessed as cell proliferation at 0.5 to 5 uM after 72 hrs by MTT assay; type: cell-based; conditions: splenocyte; in short: as §2
Splenocyte [9] = test: Immunostimulating activity in Swiss albino mouse Splenocytes assessed as decrease in ConA-induced IL-4 secretion at 2.5 uM by ELISA; type: functional
In short: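 Supernatants came from Con A-stimulated splenocytes (2 × 10^6 cells/well) with compound at 2.5 or 5 μM. They were spun 2000g for 5 min and stored at −70 °C. IL-4 was measured by ELISA: sample 2 h at 37 °C, then peroxidase conjugate 1 h, substrate developed in the dark. Absorbance was read at 550 nm with 450 nm correction and quantified from an IL-4 standard curve. n = 5.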

Splenocyte [10] = test: Immunostimulating activity in Swiss albino mouse Splenocytes assessed as increase in IL-6 secretion at 2.5 uM by ELISA in presence of 10 uM ConA relative to control; type: functional
In short: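 Splenocytes (2 × 10^6 cells/well) were stimulated with 10 μM Con A plus compound (2.5 or 5 μM). Supernatant IL-6 was measured by sandwich ELISA: sample 2 h at 37 °C, biotinylated antibody 1 h, streptavidin–HRP, then substrate in the dark. Absorbance was read at 550 nm with 450 nm correction against an IL-6 standard curve. Mean ± SEM, n = 5.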

Splenocyte [11] = test: Immunostimulating activity in Swiss albino mouse Splenocytes assessed as increase in ConA-induced IFN-gamma secretion at 2.5 uM by ELISA; type: functional, cell-based
In short: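 IFN-γ was measured by ELISA in supernatants of splenocytes (2 × 10^6 cells/well). Cells were unstimulated, stimulated with Con A (10 μM), or given Con A plus compound (2.5 or 5 μM) for 24 h. Mean ± SEM, n = 5.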

Splenocyte [12] = test: Immunostimulating activity in Swiss albino mouse Splenocytes assessed as ConA-induced cell proliferation > 5 uM after 72 hrs by MTT assay; type: functional, cell-based
Aspergillus niger = test: Inhibition of aspergillus niger alpha-galactosidase at 1 mM using 10 mM p-nitrophenyl-alpha-D-galactopyranoside as substrate
In short: (§3)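 Galactosidase (0.1 U cm−3) was preincubated with compound 1 h at 37 °C. Reaction used 10 mM p-nitrophenyl-α- or β-D-galactopyranoside in 200 mM sodium acetate, 10 min at 37 °C, stopped with 200 mM borate pH 9.8. Read at 420 nm. NI means no 50% inhibition at 1 mM. Five assays averaged.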

[13] = target: T3, Alpha-mannosidase (Canavalia ensiformis) (UniProt C0HJB3); test: Inhibition of jack bean alpha-mannosidase at 1 mM using 10 mM p-nitrophenyl-alpha-D-mannopyranoside as substrate
T3 sequence (whole entry): T2 sequence (C0HJB3 whole entry)
In short: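 Jack bean α-mannosidase (0.1 U/cm3) was preincubated with inhibitor for 1 h at 37 °C. Substrate was 10 mM p-nitrophenyl α-D-mannopyranoside in 100 mM citrate pH 4.5, reacted 10 min at 37 °C. The reaction was stopped with 200 mM borate pH 9.8 and absorbance read at 420 nm. Ki came from Lineweaver–Burk plots; average of five assays. NI means under 50% inhibition at 1 mM.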

[14] = target: T4, Beta-galactosidase (Bos taurus) (UniProt Q58D55); test: Inhibition of bovine liver beta-galactosidase at 1 mM using 10 mM p-nitrophenyl-beta-D-galactopyranoside as substrate; in short: as §3
T4 sequence (whole entry): T1 sequence (Q58D55 whole entry)

Row | IC50 [1] | Ki [1] | inhibition (Oryza sativa) | Structure (SMILES) | Activity (Splenocyte [7]) | Activity [8] | inhibition at 2.5 µM (Splenocyte [9]) | fold change (FC) (Splenocyte [10]) | Activity (Splenocyte [11]) | Activity (Splenocyte [12]) | other results
1 | 22000 nM | 11000 nM | < 50% | O=C1CC[C@]2(CO)[C@@H](O)[C@H](O)[C@@H](O)CN12 | Active | Non-toxic | 57% | 12.1 | Active | inactive | IC50 [2]: 420 nM; Ki [2]: 330 nM; IC50 (Beta-galactosidase): 800 nM; Ki (Beta-galactosidase): 200 nM; IC50 (Alpha-mannosidase): 56 nM; Ki (Alpha-mannosidase): 35 nM; Activity [3]: 13%; Activity [4]: 80%; Activity [5]: 130%; Activity [6]: 103%
2 | 342000 nM | 113000 nM | < 50% | O=C1CC[C@@]2(COCc3ccccc3)[C@@H](O)[C@H](O)[C@H](O)CN12 | Active | Non-toxic | 40% | 4.9 | Active | inactive | inhibition (Aspergillus niger): < 50%; inhibition [13]: < 50%; inhibition [14]: < 50%
